A selection: hits, their analogues and other compounds. The true share with any hit is near 2.2%.
NR2E3 ag-1 = agonists of human nuclear receptor NR2E3. Q9Y5X4. GST-NR2E3/biotin-RetCOR TR-FRET, 1536-well. inhibition of corepressor binding, % at 4.78 µM. 0.12% of 320,000 active;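 active means percent inhibition above the cutoff of mean plus 3 SD of all tested compounds, set per screening campaign, cut at about 20% in these data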;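 further: 0% = DMSO wells and 100% = biotin wells as full block of FRET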
Target sequence (Q9Y5X4 whole entry, looked up): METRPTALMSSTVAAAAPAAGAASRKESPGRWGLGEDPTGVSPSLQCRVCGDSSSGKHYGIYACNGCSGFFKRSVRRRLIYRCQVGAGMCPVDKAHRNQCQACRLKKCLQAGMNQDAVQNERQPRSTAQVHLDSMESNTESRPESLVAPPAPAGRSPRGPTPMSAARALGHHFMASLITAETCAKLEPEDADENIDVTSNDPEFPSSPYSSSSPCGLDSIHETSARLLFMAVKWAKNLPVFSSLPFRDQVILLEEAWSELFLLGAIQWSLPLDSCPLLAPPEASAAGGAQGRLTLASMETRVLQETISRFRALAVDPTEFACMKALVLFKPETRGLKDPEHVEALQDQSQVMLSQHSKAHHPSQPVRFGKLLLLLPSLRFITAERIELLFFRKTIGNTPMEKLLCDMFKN
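Material – GST-tagged NR2E3 plus biotinylated RetCOR corepressor · Quantity – NR2E3 fusion 1.35 nM · Times – 5 h incubation at 4 °C · Medium – pH 7.5 Tris-based buffer · Technique – TR-FRET, Eu(K)-anti-GST donor, streptavidin-D2 acceptor, ex 340, em 617/671 nm · Benchmarks – high control biotin, low control 0.6% DMSO · Format – 1536-well plates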
NR2E3 ag-2 = activates human NR2E3 receptor; Q9Y5X4; CHO-S Gal4-NCOR/VP16-NR2E3 two-hybrid, luciferase; inhibition of corepressor binding, % at 3.98 µM; 0.35% of 360,000 active; AID 602229;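 active means inhibition above the mean of all tested compounds plus 3 SD, cut at about 70% in these data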;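 further: 0% = DMSO with NR2E3 transfected cells and 100% = cells lacking NR2E3 construct; higher means lower luciferase signal from less NR2E3 corepressor binding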
V-ATPase pHluor = alters yeast V-ATPase proton transport | response, % at 10 µM | AID 504577 | S. cerevisiae, pHLuorin cytosolic pH fluorescence | 0.37% of 350,000 active; in the data active means response mostly above about 7.3%, no sharp cut-off; inactive means mostly below about 5.4%; further: actives read high
FXN GAA850 act = activators of GAA850 frataxin (FXN) promoter | HEK293 lucGAA850 FXN promoter luciferase reporter, 24 h; percent of 10 µM SAHA response | activation, % at 6 µM | 0.56% of 360,000 active;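 active means activation above the average of all compounds screened plus 3 SD, cutoff fixed separately per campaign, cut at about 7.5% in these data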;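 further: 0% = DMSO wells and 100% = 10 µM SAHA wells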
HIV Env fusion = inhibitors of HIV Env-mediated cell fusion; inhibition, % at 12.3 µM; HeLa-JRFL Env/CEM21 cell fusion, luciferase; 1.1% of 360,000 active;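 active means mean replicate inhibition score of at least 50 and every replicate individually at or above 50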;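 further: 0% = plate neutral controls and 100% = maraviroc near 300 nM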
GalR3 antag = antagonists of human GalR3; HEK293 GalR3-CNG cAMP membrane potential fluorescence; galR3 body fused to GalR1 C-terminus; AID 651719; inhibition, % at 3 µM; 0.44% of 360,000 active;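 active means inhibition above the screen-wide average plus 3 SD, cut at about 13% in these data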;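 further: forskolin and galanin both at EC90 stimulate the cells; cAMP rise reported by CNG channel membrane potential dye signal; 0% = forskolin plus galanin with DMSO and 100% = forskolin alone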
V-ATPase pH SP = yeast V-ATPase proton transport regulation; AID 602197; 2% of 980 active; response, % at 10 µM; S. cerevisiae pHLuorin cytosolic pH; shares compounds with V-ATPase pHluor; in the data active means response above about 24%;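 further: plate controls were vehicle wells for no effect and positive control wells for full effect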
Active calls of the source: *; i = inactive; . = not tested or not shown; [ ] = remark or other dose.

SMILES	NR2E3 ag-1	NR2E3 ag-2	V-ATPase pHluor	FXN GAA850 act	HIV Env fusion	GalR3 antag	V-ATPase pH SP
CC(=O)Nc1ccc2c(c1)C(=O)N(C)[C@@H]1CC[C@H](CC(=O)NC3CCCCC3)O[C@H]1CO2	.	.	.	.	-1[16.7 µM]	.	.
CCOC(=O)c1cccc(C(=O)OCC)n1	-1	-13	1	2	-12	-5	8
COC(=O)c1ccccc1NC(=O)CN1CCCCC1	3	3	12*	4	-2	-5	1
CC1CCN(c2nc(-c3ccc(F)cc3)cc(C(F)(F)F)n2)CC1	3	3	8.6*	-2	-50	-5	2
CCCCCOc1ccc(C(C)(O)C(CN2CCOCC2)c2ccccc2)cc1 (stereo not drawn)	-1	-26	14*	-2	18	-11	-1
C[C@H](CO)N1C[C@H](C)[C@@H](CN(C)Cc2ccc(C(=O)Nc3ccccc3N)cc2)Oc2ccc(NS(=O)(=O)c3cccs3)cc2CC1=O	.	.	.	.	4[16.7 µM]	.	.
COCC(=O)Nc1ccc2c(c1)OC[C@H](C)N(C(=O)c1ccccn1)C[C@H](C)[C@H](OC)CN(C)C2=O	.	.	.	.	-2[16.7 µM]	.	.
Cc1cc(C)nc(SC2=CS(=O)(=O)c3ccccc32)n1	-1	24	1	-6	-64	-5	0
S=c1[nH]nc(CN2CCCCC2)n1-c1ccc(Cl)cc1	1	-14	6	2	0	-3	.
CN(C)c1nc2c(N)ncnc2n1C1OC(CO)C(O)C1O (stereo not drawn)	.	-16	-1	-2	7	3	.
CC(=O)Nc1nc(N2C(=O)c3ccccc3C2=O)n(-c2ccccc2)n1	-7	0	7.0*	0	5	-2	-1
CC(=O)Nc1ccc2c(c1)C(=O)N(C)[C@H]1CC[C@H](CC(=O)N3CCc4ccccc4C3)O[C@@H]1CO2	.	.	.	.	-11[16.7 µM]	.	.
C[C@@H]1CCCCO[C@H](CN(C)S(=O)(=O)c2ccccc2)[C@@H](C)CN([C@@H](C)CO)C(=O)c2cc(NC(=O)CCCN(C)C)ccc2O1	.	.	.	.	4[16.7 µM]	.	.
O=S(=O)(N[C@@H]1CC[C@@H](CCn2cc(-c3cccnc3)nn2)O[C@H]1CO)c1ccccc1	.	.	.	.	-3[16.7 µM]	.	.
O=C(CCSC1=NCCCN1)c1ccc(F)cc1	.	-10	25	0	-19	-3	45*
CC(C)OP(=O)(OC(C)C)C(NC(=O)c1cccc([N+](=O)[O-])c1)C(N)=O (stereo not drawn)	-3	-33	9	-1	28	-3	3
CCCc1nc(NCCO)c(C#N)c2c1CCCC2	-1	-17	3	0	6	-2	.
N#C/C(=C\c1cc(Cl)cc(Cl)c1O)C(=O)NC1CCCCC1	0	6	15*	-1	.	-8	1
CCOC(=O)c1ccc(NC(=S)NC(=O)COc2ccccc2)cc1	-3	-31	65*	-1	4	-2	-4
C[C@H]1CCCCO[C@@H](CN(C)C(=O)NC2CCCCC2)[C@@H](C)CN([C@@H](C)CO)C(=O)c2cc(NC(=O)C3CCCCC3)ccc2O1	.	.	.	.	-41[16.7 µM]	.	.
COc1ccc(-c2nnc(NC(=O)c3ccccc3C)o2)cc1	3	8	12*	-2	17	-1	7
O=C(N[C@@H]1CC[C@H](CCNC(=O)c2ccccc2F)O[C@H]1CO)c1cnccn1	.	.	.	.	-4[16.7 µM]	.	.
C[C@@H]1CN([C@@H](C)CO)C(=O)c2cc(NC(=O)Nc3ccc(F)cc3)ccc2O[C@@H](C)CCCCO[C@@H]1CN(C)C(=O)C1CCCCC1	.	.	.	.	5[16.7 µM]	.	.
COc1ccc(NC(=O)Nc2ccc3c(c2)C(=O)N([C@H](C)CO)C[C@H](C)[C@@H](CN(C)CC2CC2)OCCCC[C@H](C)O3)cc1	.	.	.	.	1[16.7 µM]	.	.
COc1ccc(S(=O)(=O)N(C)C[C@H]2Oc3c(NC(=O)Nc4ccccc4)cccc3C(=O)N([C@@H](C)CO)C[C@H]2C)cc1	.	.	.	.	40[16.7 µM]	.	.
SMILES	NR2E3 ag-1	NR2E3 ag-2	V-ATPase pHluor	FXN GAA850 act	HIV Env fusion	GalR3 antag	V-ATPase pH SP
O=C(N[C@H]1C=C[C@H](CC(=O)N2CCCCC2)O[C@H]1CO)c1ccc2c(c1)OCO2	.	.	.	.	-88[16.7 µM]	.	.
CN(C)c1ccc(C=C2C=Cc3ccccc32)cc1	.	-83	12*	3	i	2	-3
COc1ccc(S(=O)(=O)NCC2CCCO2)cc1NC(=O)c1ccccc1 (stereo not drawn)	5	3	7.5*	-1	17	-4	-1
O=C(NN=C1CCCCCCC1)c1ccc(F)cc1	2	-10	1	5	-13	-5	-4
C[C@H](CO)N1C[C@H](C)[C@@H](CN(C)Cc2cccc3c2OCCCO3)OCc2cnnn2CCCC1=O	.	-37	9.4*	0	20	-4	2
O=C(NCc1ccccc1Cl)C1CCCN(c2nc3ccsc3c(=O)s2)C1 (stereo not drawn)	-1	.	.	.	.	.	.
Cn1nnnc1Sc1c(Cl)cccc1[N+](=O)[O-]	1	7	7.8*	0	6	-5	3
CC1=NN(c2nc(N)nc(/C(C#N)=C/c3ccc([N+](=O)[O-])o3)n2)C(C)(C)C1	.	-3	48*	5	-70	-3	0
O=C(CCN1C(=O)/C(=C\c2cccs2)SC1=S)Nc1ccccn1	1	-18	6.2*	1	9	-5	-3
N#C/C(C(N)=O)=C1/CCc2ccccc2N1	-2	31	13*	-2	-80	2	3
Cc1c(CN(C)C)c2c(n1Cc1ccccc1)C(=O)c1ccc(Br)cc1-2	-1	14	5	-4	26	-10	.
C[C@H]1CN([C@@H](C)CO)S(=O)(=O)c2ccc(-c3cncnc3)cc2O[C@H]1CN(C)Cc1cccnc1	.	.	.	.	-5[16.7 µM]	.	.
Cc1ccc(NS(=O)(=O)c2cccc(C(=O)N3CCCCCCC3)c2)cc1	1	16	11*	3	-3	-2	-1
O=S(=O)(Nc1ccc(Cc2ccncc2)cc1)c1ccc(Cl)c(Cl)c1	4	24	1	2	.	-9	.
COCC(=O)Nc1ccc2c(c1)C(=O)N(C)C[C@@H](OC)[C@@H](C)CN(C(=O)c1ccccc1F)[C@@H](C)CO2	.	.	.	.	2[16.7 µM]	.	.
